DDE Tn7 FP inh: inhibitors of Tn7 peptide binding to human fibrin DD(E); inhibition, % at 8.3 µM; FP displacement of FITC-Tn7 peptide from fibrin DD(E); 0% = median of compound wells per plate; 370,000 compounds, 0.13% hits;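 active means inhibition above the mean of compounds falling within the control limits plus 3 SD of them, cut at about 14% in these data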;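 further: 0% = plate median of compound wells and 100% = 10 µM Aha-Tn7 peptide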
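System: human fibrin DD(E); quantity: Fibrin-DD(E) at 2 µM final; also added: fluorescent Tn7 probe at 0.1 µM; compound dosing: single nominal test concentration of 8.3 µM per compound; schedule: 10 min preincubation, 3 h with tracer, room temperature; detection: fluorescence polarization of the labelled Tn7 tracer; repeats: one replicate per compound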
ADAM17 inh: ADAM17 inhibition, QFRET primary screen; recombinant ADAM17, EDANS/DABCYL FRET peptide cleavage; inhibition, % at 6.95 µM; 370,000 compounds, 0.83% hits; AID 720648;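 active means inhibition above the mean of compounds lying between control limits plus 3 SD, set per campaign, cut at about 8.5% in these data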;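 further: 0% = DMSO-only wells as the low control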
MT1-MMP act inh: MT1-MMP (human) activation inhibition. HT1080 RFP-PRO-GFP cells, GFP/RFP ratio fluorescence, overnight; percent of plate control window, DMSO zero. GFP/RFP ratio change, % at 20 µM. 360,000 compounds, 0.061% hits. AID 651647. P50281;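 active means GFP/RFP ratio change of at least 30% with cell ATP level not reduced by more than half and red fluorescence within 50% of control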
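Test system: HT1080 RFP-PRO-GFP cells; Benchmarks: DMSO and RFP-L50D-GFP cell wells; Timing: cells overnight before dosing, compound overnight, 37 °C, 5% CO2; Compound: one 20 µM compound dose with 1% DMSO; Read-out: GFP/RFP fluorescence ratio.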
ADAM10 inh: inhibitors of human ADAM10; recombinant ADAM10, EDANS/DABCYL FRET peptide cleavage, 3 h; 370,000 compounds, 0.62% hits; inhibition, % at 7 µM; AID 720582;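 active means inhibition above a per-campaign cutoff equal to the mean of compounds falling between control-based bounds plus 3 SD, cut at about 20% in these data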;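 further: 0% = DMSO wells while the 100% control is not disclosed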
Target sequence (O14672 214-748 limits assumed): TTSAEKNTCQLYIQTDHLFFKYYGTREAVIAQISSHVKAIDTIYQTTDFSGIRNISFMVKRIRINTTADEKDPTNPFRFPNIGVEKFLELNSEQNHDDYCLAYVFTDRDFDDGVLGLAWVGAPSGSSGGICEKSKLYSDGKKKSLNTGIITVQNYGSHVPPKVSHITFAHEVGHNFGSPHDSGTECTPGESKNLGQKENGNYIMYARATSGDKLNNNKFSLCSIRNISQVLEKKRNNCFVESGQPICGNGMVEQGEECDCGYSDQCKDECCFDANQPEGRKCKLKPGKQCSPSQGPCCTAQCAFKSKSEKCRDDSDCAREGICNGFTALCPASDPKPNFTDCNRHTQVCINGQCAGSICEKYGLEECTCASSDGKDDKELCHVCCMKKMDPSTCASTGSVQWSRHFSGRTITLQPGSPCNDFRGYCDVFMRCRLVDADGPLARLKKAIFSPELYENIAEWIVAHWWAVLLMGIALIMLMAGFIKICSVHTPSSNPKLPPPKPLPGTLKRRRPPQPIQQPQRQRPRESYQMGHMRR
DDE Tn6 FP inh: disrupts Tn6 cyclic peptide binding to fibrin D-Dimer-E complex; inhibition, % at 8.3 µM; 370,000 compounds, 0.21% hits; Fibrin DD(E) TRITC-Tn6 fluorescence polarization displacement; P02675; AID 720509;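 active means inhibition above a per-campaign cutoff: mean of compounds within control limits plus 3 SD, cut at about 15% in these data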;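 further: 0% = median of all compound wells on the plate and 100% = blocking peptide control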
DDE Tn6 FP ctr: DD(E)-Tn6 binding inhibition, counter-screen | Fibrin DD(E), TRITC-Tn6 fluorescence polarization displacement; 0% = median of compound wells, not DMSO | AID 720621 | inhibition, % at 8.3 µM | 680 compounds, 2% hits | shares compounds with DDE Tn6 FP inh;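 active means inhibition above the mean of test compounds lying between the control limits plus 3 SD of those, cut at about 14% in these data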;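 further: 0% = median of compound wells and 100% = wells with Aha-Tn7 blocking peptide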
Tn6 DDE conf: confirmation of inhibitors of Tn6 binding to human fibrin DD(E); shares compounds with DDE Tn6 FP inh; FP displacement of TRITC-Tn6 peptide from DD(E); 0% = per-plate median of test wells; inhibition, % at 8.3 µM; 680 compounds, 10% hits; AID 720631;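 active means inhibition above the mean of compounds lying within the control limits plus 3 SD, cut at about 16% in these data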;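 further: 100% = high control wells holding a competing inhibitor peptide at 10 µM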
* marks the source's active call; other numbers are inactive results; . = no result shown. An excerpt weighted towards active compounds, which were near 1.6% of everything screened.

SMILES	DDE Tn7 FP inh	ADAM17 inh	MT1-MMP act inh	ADAM10 inh	DDE Tn6 FP inh	DDE Tn6 FP ctr	Tn6 DDE conf
CCN(CC)S(=O)(=O)c1ccc2c(c1)nc(CCC(=O)O)n2CC	2.6	-1.8	1.2	-1.2	0.9	.	.
CN(C)c1ccc2nc3c(=O)[nH]c(=O)nc-3n(CC(O)C(O)C(O)CO)c2c1 (configuration not stated)	-0.5	0.8	-21.1	1.0	72.5*	-11.1	11.6
CCC(C)NC(=O)c1csc2c1CCCCC2 (configuration not stated)	3.5	-0.5	5.3	-3.6	18.7*	0.8	2.2
COC(=O)c1cc(=O)n(Cc2ccco2)c(=Nc2ccccc2)s1	-1.6	3.9	.	9.3	5.1	.	.
Cc1[nH]c2ccccc2c1C(=O)CN1C(=O)NC2(CCCCCC2)C1=O	-7.1	2.9	-0.8	4.0	-4.4	.	.
O=C(Cc1ccccc1)NC(NNc1ccccc1)(C(F)(F)F)C(F)(F)F	-2.8	0.1	-7.7	3.1	15.5*	14.1*	7.1
O=C(CC1CCCC1)N[C@H](C(=O)N1CCC[C@H]1C(=O)NCCc1ccccc1Cl)c1ccccc1	-4.6	-4.6	.	-1.1	-1.1	.	.
Cn1c(Cc2cccs2)nnc1SCC(=O)Nc1ccc2c(c1)OCO2	-3.9	0.2	.	-6.5	8.6	.	.
O=C(c1cc2ccccc2o1)N1CCCCCC1	3.6	-5.7	1.4	0.6	-0.7	.	.
Cc1cc(Br)ccc1SCC(=O)OCC(=O)NCc1ccco1	1.3	0.6	-8.9	1.5	15.4*	-0.2	-0.6
COc1ccc(NC(=O)C[C@H]2C(=O)N(c3ccc(OC)cc3)C[C@@H]2c2ccc(Br)cc2)cc1	6.2	4.2	2.9	-7.2	-0.4	.	.
Cc1nn(-c2ccccc2)c2c1C(c1ccc([N+](=O)[O-])cc1)C(C#N)=C(N)O2 (configuration not stated)	4.3	-0.6	1.6	12.3	15.7*	0.4	-1.6
O=C(NC(c1ccccc1)c1ccccc1)N1CCOCC1	-2.3	4.7	-0.4	0.7	16.2*	2.0	2.9
COc1ccc(N2COC3c4cccc5cccc(c45)C32)cc1 (configuration not stated)	3.7	-5.7	-27.9	-6.8	7.4	.	.
COc1cc(NC(=S)NC(C)=O)ccc1NC(=O)C(C)C	-3.7	-2.0	-0.5	-4.1	-2.7	.	.
CN(C(=O)c1ccccc1Cl)c1ccccc1	-5.0	-3.2	2.4	-1.8	15.4*	-0.6	-2.0
C[C@@H](N)C(=O)Nc1ccc(Cl)cc1C(=O)c1ccc[nH]1	-4.2	-1.9	.	0.4	-2.1	.	.
CC(NC(=O)N1CCOCC1)c1ccccc1 (configuration not stated)	5.4	-4.4	-1.9	-2.0	6.2	.	.
O=C(c1cc(C2CC2)on1)N(C1CCCCC1)C1CCCCC1	-0.1	-5.3	.	-12.4	-4.2	.	.
COc1cccc2cc(-c3n[nH]c(=S)n3C)oc12	3.0	-49.8	1.8	-168.5	18.1*	-0.4	-18.4
COc1cc(OC)c(OC)cc1/C=N/NC(=O)CCc1c(C)n[nH]c1C	3.6	-65.7	-3.5	-287.3	16.2*	-0.7	-5.1
COc1ccccc1C(=O)NC(=O)COC(=O)c1ccc(NC(=O)CC#N)cc1	2.3	-2.2	6.1	-7.2	17.6*	3.4	-0.6
O=C(Nc1ccc(Cl)cn1)C1CCN(c2ncnc3c2nc2n3CCCCC2)CC1	-0.6	-2.2	7.5	-0.3	17.1*	-3.2	-3.4
CCC1=C(CC2NCCc3ccccc32)CC2c3cc(OC)c(OC)cc3CCN2C1 (configuration not stated)	8.7	-35.9	-33.5	-125.2	23.5*	3.5	2.5
COc1cc(OC)cc(-c2c(-c3ccc(F)cc3)c3cc(-c4ccc5c(c4)OCCO5)ccc3n2C)c1	-0.7	-6.7	-1.8	-19.6	53.2*	-8.4	-6.4
SMILES	DDE Tn7 FP inh	ADAM17 inh	MT1-MMP act inh	ADAM10 inh	DDE Tn6 FP inh	DDE Tn6 FP ctr	Tn6 DDE conf
C[C@@H]1ON(C)[C@H]2C[C@H]3c4cc(-c5cccc(Cl)c5)ccc4CCN3C[C@@H]12	2.4	-4.8	.	-11.5	-1.9	.	.
Cc1ccc(C(=O)CSc2nnc(-c3ccccn3)n2-c2ccccc2)cc1	0.2	0.6	.	4.4	1.0	.	.
CN(C)S(=O)(=O)c1cccc(NC(=O)C(c2ccccc2)c2ccccc2)c1	6.4	-1.6	-0.8	3.6	-5.9	.	.
N#C/C(=C\C1=C(N2CCOCC2)C(=C\c2ccc(Cl)cc2)/CC1)C(=O)Nc1ccccc1F	1.6	-6.1	4.5	8.1	-3.4	.	.
CCCCCCSc1cccc(-c2nc3ccc(C)cn3c2NCc2ccccc2)c1	4.2	-76.7	1.2	-232.9	16.1*	9.8	6.5
O=C1CC(Nc2ccc(N3CCOCC3)cc2)C(=O)N1Cc1ccccc1 (configuration not stated)	4.5	0.5	27.6	6.1	20.2*	2.1	-0.5
Cc1cc2cc(CNC(=O)C(C)Oc3ccccc3)ccc2n1C (configuration not stated)	-5.7	-1.7	49.8	-8.1	36.5*	3.8	4.2
Cc1nc(-c2ccc(F)cc2)c(CC(=O)N(C)CC(=O)Nc2ccccc2Cl)s1	-2.9	-2.1	4.3	-0.8	-0.8	.	.
c1cc(-c2ccoc2)n2ccnc2c1	8.0	-43.6	-3.3	-206.0	23.1*	-6.8	-7.3
CCN(CC(=O)Nc1ccc(OC)cc1)CC(=O)Nc1ccc(Br)cc1F	0.4	-0.2	1.5	6.3	2.5	.	.
O=C(Nc1c(-c2ccc(C(F)(F)F)cc2)nc2ncccn12)c1ccc(F)cc1	-1.2	-14.5	.	-55.0	-5.3	.	.
CC(=NNC(=O)CSc1nnc(-c2ccccc2)n1-c1ccccc1)c1ccc2ccccc2c1	-5.0	-2.4	.	-17.9	-4.8	.	.
CN1CC=C(c2ccc(C(F)(F)F)cc2)N(c2ccccc2)C1=O	5.2	-2.1	.	2.5	-0.4	.	.
COc1cccc(C(=O)N[C@@H](Cc2cccnc2)C(=O)N2CCC[C@H]2C(=O)NCCc2ccccc2Cl)c1	3.3	-1.1	.	1.8	13.3	.	.
COC(=O)C1=C(C)N(Cc2ccccc2C(F)(F)F)C(=NCc2ccc(C(F)(F)F)cc2)NC1c1cccc(Cl)c1 (configuration not stated)	3.5	0.9	.	-8.3	1.2	.	.
CCCCN(C)CCCNC(=O)CCn1nc(-c2ccccc2)ccc1=O	8.0	-1.6	0.2	-2.9	16.3*	-0.3	2.0

From PubChem BioAssay
